Source: ChEMBL document CHEMBL3272175, “Potential antitumor agents. 17. 9-Anilino-10-methylacridinium salts” (J Med Chem, 1976)

Experiments:
L1210 [1] = assay: Antitumor activity against mouse L1210 cells allografted in ip dosed C3H/DBA2 F1 mouse assessed as optimum dose required to increase in maximum life span administered as qd for 5 days; format: functional
How it was run: (§1)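 Mice: C3H/DBA2 F1 hybrids, 18.5-22.5 g, inoculated ip with 10⁵ L1210 cells on day 1. Treatment ip daily for 5 days from 24 h later, dose in 0.2 ml water (suspended or dissolved). T/C = ratio of mean life spans, treated vs control; optimum dose gives maximum T/C.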

L1210 [2] = assay: Antitumor activity against mouse L1210 cells allografted in C3H/DBA2 F1 mouse assessed as increase in life span at optimum dose, ip qd administered for 5 days relative to control; format: functional; how it was run: as §1
[3] = Dissociation constant, pKa of the compound; format: physicochemical

| pKa [3] | SMILES | Activity (L1210 [1]) | T/C (L1210 [2]) |
| --- | --- | --- | --- |
|  | NC(=O)c1ccc(Nc2c3ccccc3nc3ccccc23)cc1 | >500 mg/kg/day |  |
|  | CC(=O)Nc1ccc2c(c1)c(Nc1ccc(NS(C)(=O)=O)cc1)c1ccccc1[n+]2C | 6 mg/kg/day | 181% |
|  | CS(=O)(=O)Nc1ccc(Nc2c3ccccc3nc3ccc(N)cc23)cc1 | 2.5 mg/kg/day | 181% |
|  | C[n+]1c2ccccc2c(Nc2ccc(NS(C)(=O)=O)cc2)c2cc(N)ccc21 | 1.25 mg/kg/day | 180% |
|  | CCCCS(=O)(=O)Nc1ccc(Nc2c3ccccc3nc3ccccc23)cc1 | >500 mg/kg/day |  |
|  | COc1cc(NS(C)(=O)=O)ccc1Nc1c2ccccc2[n+](C)c2ccc(Cl)cc12 | 12 mg/kg/day | 179% |
|  | C[n+]1c2ccccc2c(Nc2ccc(N)cc2)c2ccccc21 | 75 mg/kg/day | 163% |
|  | CC(=O)Nc1ccc2c(Nc3ccccc3)c3ccccc3[n+](C)c2c1 | 50 mg/kg/day | 126% |
|  | Nc1ccc(Nc2c3ccccc3nc3ccccc23)cc1 | 33 mg/kg/day | 172% |
|  | C[n+]1c2ccccc2c(Nc2ccccc2)c2ccc([N+](=O)[O-])cc21 | >500 mg/kg/day |  |
|  | CS(=O)(=O)Nc1ccc(Nc2c3ccccc3nc3ccc(Br)cc23)cc1 | 35 mg/kg/day | 165% |
|  | CCCS(=O)(=O)Nc1ccc(Nc2c3ccccc3[n+](C)c3ccccc23)cc1 | >500 mg/kg/day |  |
| 12.5 | Cn1ccc(=N)cc1 |  |  |
|  | NS(=O)(=O)c1ccc(Nc2c3ccccc3nc3ccccc23)cc1 | >500 mg/kg/day |  |
|  | COc1cc(NS(C)(=O)=O)ccc1Nc1c2ccccc2nc2ccc(Br)cc12 | 6 mg/kg/day | 219% |
|  | COc1cc(NS(C)(=O)=O)ccc1Nc1c2ccccc2nc2ccc(Cl)cc12 | 10 mg/kg/day | 172% |
|  | CCCCS(=O)(=O)Nc1ccc(Nc2c3ccccc3[n+](C)c3ccccc23)cc1 | >500 mg/kg/day |  |
|  | CC(=O)Nc1ccc2c(c1)c(Nc1ccccc1)c1ccccc1[n+]2C | 22 mg/kg/day | 158% |
|  | CCS(=O)(=O)Nc1ccc(Nc2c3ccccc3nc3ccccc23)cc1 | 150 mg/kg/day | 183% |
|  | C[n+]1c2ccccc2c(Nc2ccc(NS(C)(=O)=O)cc2)c2cc(Br)ccc21 | 47 mg/kg/day | 168% |
|  | CC(=O)Nc1ccc2c(Nc3ccc(NS(C)(=O)=O)cc3)c3ccccc3[n+](C)c2c1 | 15 mg/kg/day | 134% |
|  | C[n+]1c2ccccc2c(Nc2ccccc2)c2cc(N)ccc21 | 14 mg/kg/day | 162% |
|  | CCCS(=O)(=O)Nc1ccc(Nc2c3ccccc3nc3ccccc23)cc1 | 225 mg/kg/day | 134% |

| pKa [3] | SMILES | Activity (L1210 [1]) | T/C (L1210 [2]) |
| --- | --- | --- | --- |
|  | COc1cc(NS(C)(=O)=O)ccc1Nc1c2ccccc2nc2ccccc12 [AMSACRINE] | 12 mg/kg/day | 196% |
|  | C[n+]1c2ccccc2c(Nc2ccc(NS(C)(=O)=O)cc2)c2ccc(N)cc21 | 5 mg/kg/day | 167% |
|  | c1ccc(Nc2c3ccccc3nc3ccccc23)cc1 | >500 mg/kg/day |  |
|  | CC(=O)Nc1ccc2nc3ccccc3c(Nc3ccc(NS(C)(=O)=O)cc3)c2c1 | 13 mg/kg/day | 214% |
|  | C[n+]1c2ccccc2c(Nc2ccc(NS(C)(=O)=O)cc2)c2ccccc21 | 95 mg/kg/day | 184% |
|  | CC(=O)Nc1cccc(Nc2c3ccccc3[n+](C)c3ccccc23)c1 | 67 mg/kg/day | 132% |
|  | COc1cc(NS(C)(=O)=O)ccc1Nc1c2ccccc2[n+](C)c2ccc(Br)cc12 | 12 mg/kg/day | 158% |
|  | CS(=O)(=O)Nc1ccc(Nc2c3ccccc3nc3ccccc23)cc1 | 45 mg/kg/day | 207% |
|  | CCS(=O)(=O)Nc1ccc(Nc2c3ccccc3[n+](C)c3ccccc23)cc1 | 110 mg/kg/day | 166% |
|  | C[n+]1c2ccccc2c(Nc2ccccc2)c2ccc(N)cc21 | 20 mg/kg/day | 148% |
|  | CS(=O)(=O)Nc1ccc(Nc2c3ccccc3nc3cc([N+](=O)[O-])ccc23)cc1 | 250 mg/kg/day | 127% |
|  | C[n+]1c2ccccc2c(Nc2ccc(S(N)(=O)=O)cc2)c2ccccc21 | >500 mg/kg/day |  |
|  | Nc1cccc(Nc2c3ccccc3nc3ccccc23)c1 | 40 mg/kg/day | 146% |
| 12.4 | Cn1ccc(=N)c2ccccc21 |  |  |
|  | CC(=O)Nc1cccc(Nc2c3ccccc3nc3ccccc23)c1 | 30 mg/kg/day | 133% |
|  | CS(=O)(=O)Nc1ccc(Nc2c3ccccc3nc3cc(N)ccc23)cc1 | 25 mg/kg/day | 178% |
|  | CC(=O)Nc1ccc2c(Nc3ccc(NS(C)(=O)=O)cc3)c3ccccc3nc2c1 | 375 mg/kg/day | 147% |
|  | COc1cc(NS(C)(=O)=O)ccc1Nc1c2ccccc2[n+](C)c2ccccc12 | 12 mg/kg/day | 172% |
|  | CCS(=O)(=O)Nc1ccc(Nc2c3ccccc3[n+](C)c3ccc(Cl)cc23)c(OC)c1 | 60 mg/kg/day | 166% |
|  | C[n+]1c2ccccc2c(Nc2ccc(C(N)=O)cc2)c2ccccc21 | >500 mg/kg/day |  |
|  | C[n+]1c2ccccc2c(Nc2cccc(N)c2)c2ccccc21 | 120 mg/kg/day | 137% |
|  | C[n+]1c2ccccc2c(Nc2ccc(NS(C)(=O)=O)cc2)c2ccc([N+](=O)[O-])cc21 | >500 mg/kg/day |  |
|  | C[n+]1c2ccccc2c(Nc2ccccc2)c2ccccc21 | >500 mg/kg/day |  |
